The text below walks through data of ChEMBL document CHEMBL1121715, “New antiarrhythmic agents. 4. 1'-(Aminoalkyl)-1,2,3,4-tetrahydronaphthalene-1-spiro-3'-pyrrolidine-2',5'-dione derivatives” (J Med Chem, 1981).

“And” between values parts separate entries of the source, which are not always exact repeats. Identical values can stand only once. Some results are limits rather than exact numbers.

Series [1] deals with Mus musculus. The experiment in a line: Protection against chloroform induced arrhythmias in mice after subcutaneous administration at 100 mg/kg dose. Type of series: functional. The gist of the method:
(§1)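 Groups of 10 unanesthetized mice got sc injection of drug in 0.9% saline. After 20 min observation they were placed one by one in chloroform-vapor-saturated air. When breathing stopped, the thorax was opened and the heart inspected by eye; coordinated ventricular contractions counted as protected.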

Series [2] relates to Mus musculus. The experiment in a line: Protection against chloroform induced arrhythmias was measured in mice after sc administration at given dose. Type of series: functional. The gist of the method:
as §1

For series [3], the species on record is Mus musculus. The experiment in a line: Percentage toxicity measured as loss of righting reflex. Type of series: organism-based. The conditions noted are these: in vivo. The method, boiled down: (§2)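 Mice (groups of 10) were dosed sc with drug in 0.9% saline and watched for 20 min for overt toxicity (ataxia, convulsions, loss of righting reflex, death) before chloroform exposure.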

The species entered for series [4] is Mus musculus. The experiment in a line: Percentage toxicity measured as convulsions. Format: organism-based. The conditions noted are these: in vivo. The gist of the method:
as §2

Series [5] has as its system Canis familiaris. Description: MABP value was measured in anesthetized dog at 0.026 dose. The conditions noted are these: in the assay text read “unanesthetized dog” for “anesthetized dog”. Type of series: functional, Canis lupus familiaris. The gist of the method:
(§3)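 Adult female dogs (6.7–14.5 kg) had the left anterior descending coronary artery ligated in two stages the day before testing. Dogs were unanesthetized. Ectopic beats (% of ventricular rate) and mean arterial pressure were read at maximal antiarrhythmic effect against the cumulative dose.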

The species entered for series [6] is Mus musculus. Description: Percentage toxicity measured as ataxia. Format: organism-based. The settings on record: in vivo. The gist of the method:
as §2

The subject of series [7] is Canis familiaris. The experiment in a line: % ectopic beats was measured in anesthetized dog at 0.053 dose. Type of series: functional, Canis lupus familiaris, Heart. The settings on record: in the assay text read “unanesthetized” for “anesthetized”. The method, boiled down: as §3
The species named for series [8] is Canis familiaris. Description: (§4) The dose at which toxicity was measured. Format: organism-based, Canis lupus familiaris. Also on record: unit: mmol/kg. The conditions noted are these: dog, in vivo. The gist of the method: (§5)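 Adult female dogs (6.7–14.5 kg) had two-stage ligation of the left anterior descending coronary artery the day before testing. After control ventricular rate, % ectopic beats and mean arterial pressure were recorded, the drug (HCl salt, isotonic solution) was infused iv without anesthesia at 0.1, 0.5 or 1.0 (mg/kg)/min, mostly 0.5. Infusion continued until the arrhythmia was abolished or cardiovascular/CNS toxicity appeared. Cumulative dose is given in mmol/kg; toxicity included convulsion and P-R prolongation ≥25%.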

The test system of series [9] is Canis familiaris. Description: Ventricular rate was measured in anesthetized dog at 0.026 dose. Format: functional, Canis lupus familiaris, Heart.
For series [10], the system named is Canis familiaris. The experiment in a line: % ectopic beats was measured in anesthetized dog at 0.026 dose. Type of series: functional, Canis lupus familiaris, Heart. The conditions noted are these: in the assay text read “unanesthetized” for “anesthetized”. The gist of the method:
as §3

In series [11] the test system is Canis familiaris. The experiment in a line: Ventricular rate was measured in anesthetized dog at 0.053 dose. Format: functional, Canis lupus familiaris, Heart. The settings on record: in the assay text read “unanesthetized dog” for “anesthetized dog”. The gist of the method: as §5
Series [12] in a line: Percentage toxicity measured as death of mice. Format: organism-based. Also on record: concentration or dose not given beside the values. The conditions noted are these: mouse, in vivo; read-out: Death.
The species named for series [13] is Canis familiaris. Described as §4. Type of series: organism-based, Canis lupus familiaris. The settings on record: dog, in vivo. The method, boiled down:
as §5

In series [14] the test system is Canis familiaris. Description: MABP value was measured in anesthetized dog at 0.053 dose. Format: functional, Canis lupus familiaris. The conditions noted are these: in the assay text read “unanesthetized dog” for “anesthetized dog”. The method, boiled down: as §5
Series [15] deals with Canis familiaris. Description: % ectopic beats was measured in anesthetized dog at 0.021d ose. Type of series: functional, Canis lupus familiaris, Heart. The settings on record: in the assay text read “unanesthetized” for “anesthetized”. The gist of the method:
as §3

The test system of series [16] is Canis familiaris. The experiment in a line: Blood level was measured in anesthetized dog at 0.029 dose. Type of series: functional, Canis lupus familiaris.
The subject of series [17] is Canis familiaris. Description: Ventricular rate was measured in anesthetized dog at 0.021 dose. Format: functional, Canis lupus familiaris, Heart. The settings on record: in the assay text read “unanesthetized dog” for “anesthetized dog”. The method, boiled down:
as §5

Series [18] concerns Canis familiaris. Description: MABP value was measured in anesthetized dog at 0.017 dose. The conditions noted are these: in the assay text read “unanesthetized dog” for “anesthetized dog”. Type of series: functional, Canis lupus familiaris. The gist of the method: as §3
Series [19] concerns Mus musculus. Description: Protection against chloroform induced arrhythmias was measured in mice after sc administration at given dose. Type of series: functional. The conditions noted are these: Mus musculus, sc; read-out: ED50. The method, boiled down: as §1
The subject of series [20] is Canis familiaris. The experiment in a line: MABP value was measured in anesthetized dog at 0.042 dose. Type of series: functional, Canis lupus familiaris. The conditions noted are these: in the assay text read “unanesthetized dog” for “anesthetized dog”. The method, boiled down: as §5
Series [21] has as its system Canis familiaris. Description: MABP value was measured in anesthetized dog at 0.029 dose. Format: functional, Canis lupus familiaris. The conditions noted are these: in the assay text read “unanesthetized dog” for “anesthetized dog”. The method, boiled down:
as §3

The subject of series [22] is Canis familiaris. The experiment in a line: % ectopic beats was measured in anesthetized dog at 0.029 dose. The conditions noted are these: in the assay text read “unanesthetized” for “anesthetized”. Format: functional, Canis lupus familiaris, Heart. The method, boiled down:
as §3

Series [23] is filed under the species Canis familiaris. Description: Toxicity of blood level was measured. The settings on record: dog, in vivo. Format: organism-based, Canis lupus familiaris. The method, boiled down: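 In coronary-ligated conscious dogs under iv infusion, blood was sampled at toxicity. Drug was extracted with methylene chloride at pH 10.3 (ammonium citrate/ammonia) with another analogue as internal standard, then derivatized with heptafluorobutyrylimidazole. Assay was GC-FID on 3% JXR, quantified from drug/internal standard peak-height ratio against standard curves; results in μmol/mL.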

The species entered for series [24] is Canis familiaris. Description: Blood level was measured in […] at 0.017 dose. Format: functional, Canis lupus familiaris.
Series [25] relates to Canis familiaris. Description: % ectopic beats was measured in anesthetized dog at 0.042 dose. Format: functional, Canis lupus familiaris, Heart. The settings on record: in the assay text read “unanesthetized” for “anesthetized”. The gist of the method: as §3
Series [26] has as its system Canis familiaris. Description: Ventricular rate was measured in anesthetized dog at 0.042 dose. Type of series: functional, Canis lupus familiaris, Heart. The settings on record: in the assay text read “unanesthetized dog” for “anesthetized dog”. The method, boiled down:
as §5

For series [27], the system named is Canis familiaris. The experiment in a line: MABP value was measured in anesthetized dog at 0.005 dose. Format: functional, Canis lupus familiaris. The settings on record: in the assay text read “unanesthetized dog” for “anesthetized dog”. The gist of the method: as §3
For series [28], the system named is Canis familiaris. The experiment in a line: MABP value was measured in anesthetized dog at 0.021d ose. Format: functional, Canis lupus familiaris. The conditions noted are these: in the assay text read “unanesthetized dog” for “anesthetized dog”. The method, boiled down: as §3
For series [29], the system named is Canis familiaris. Description: % ectopic beats was measured in anesthetized dog at 0.005 dose. Format: functional, Canis lupus familiaris, Heart. The conditions noted are these: in the assay text read “unanesthetized” for “anesthetized”. The gist of the method:
as §3

The species named for series [30] is Canis familiaris. The experiment in a line: Toxicity of the compound. Type of series: organism-based, Canis lupus familiaris. The settings on record: dog, in vivo. The gist of the method:
as §5

The test system of series [31] is Canis familiaris. The experiment in a line: Ventricular rate was measured in anesthetized dog at 0.029 dose. Type of series: functional, Canis lupus familiaris, Heart. The conditions noted are these: in the assay text read “unanesthetized dog” for “anesthetized dog”. The gist of the method: as §5
Series [32] has as its system Canis familiaris. The experiment in a line: Ventricular rate was measured in anesthetized dog at 0.005 dose. Type of series: functional, Canis lupus familiaris, Heart. The conditions noted are these: in the assay text read “unanesthetized dog” for “anesthetized dog”. The gist of the method:
as §5

The subject of series [33] is Canis familiaris. Description: % ectopic beats was measured in anesthetized dog at 0.017 dose. Format: functional, Canis lupus familiaris, Heart. The conditions noted are these: in the assay text read “unanesthetized” for “anesthetized”. The method, boiled down:
as §3

Series [34] has as its system Canis familiaris. The experiment in a line: MABP value was measured in anesthetized dog at 0.026 dose. Type of series: functional, Canis lupus familiaris. The settings on record: in the assay text read “unanesthetized dog” for “anesthetized dog”. The gist of the method: as §3
The species named for series [35] is Canis familiaris. Description: The dose at which toxicity was measured. The settings on record: dog, in vivo. Format: organism-based, Canis lupus familiaris. The gist of the method: as §5
In series [36] the test system is Canis familiaris. Description: Ventricular rate was measured in anesthetized dog at given 0.017 dose. Format: functional, Canis lupus familiaris, Heart. The conditions noted are these: in the assay text read “unanesthetized” for “anesthetized”. The gist of the method:
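Adult female dogs (6.7–14.5 kg) had ventricular arrhythmias from two-stage ligation of the left anterior descending coronary artery the day before. Ventricular rate (bpm) was read at maximal antiarrhythmic effect against cumulative dose.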

Series [37] relates to Canis familiaris. The experiment in a line: % ectopic beats was measured in anesthetized dog at 0.026 dose. Type of series: functional, Canis lupus familiaris, Heart. The conditions noted are these: in the assay text read “unanesthetized” for “anesthetized”. The method, boiled down: as §3

Regarding `CCN(CC)CCN1C(=O)CC2(CCCc3ccc(O)cc32)C1=O` (centres undefined), in the series with Mus musculus [1], the Protection stood at 90%. The compound further returned an ED50 in the series with Mus musculus [2] of 150 µmol/kg. Further, the “Loss of righting reflex” value in the series filed under Mus musculus [3] came out at 0%. This compound registered a Convulsion in the series filed under Mus musculus [4] of 0%. The MABP in the series on Canis familiaris [5] turned out to be 130 mmHg; with Canis familiaris [14], 135 mmHg. The compound also gave an Ataxia in the series filed under Mus musculus [6] of 0%. Also, the Etopic beats is 7% in the series with Canis familiaris [7] and 3% with Canis familiaris [10]. The Cumulative dose in the series listed under Canis familiaris [8] was found to be 0.026 mM/kg; in the series filed under Canis familiaris [13], 0.042. The Ventricular rate with Canis familiaris [9] came out at 132 beats min-1; in the series on Canis familiaris [11], 102 beats min-1. Further, in series [12], the mortality is 0%.

Compound `CCN(CC)CCCCN1C(=O)CC2(CCCc3ccc(O)cc32)C1=O` (centres undefined) gave a Protection in the series on Mus musculus [1] of 100%. Further, the Etopic beats was 0% with Canis familiaris [15]; 0% with Canis familiaris [22]; 0% in the series with Canis familiaris [25]; 2% in the series with Canis familiaris [29]; 2% in the series with Canis familiaris [33]; 0% in the series on Canis familiaris [37]. The “Loss of righting reflex” value in the series listed under Mus musculus [3] is on record as 0%. Moreover, the Blood level in the series on Canis familiaris [16] is 0.007 uM ml-1; in the series listed under Canis familiaris [23], greater than 28 µM; in the series filed under Canis familiaris [24], 0.016 uM ml-1; in the series listed under Canis familiaris [30] it was 0.01 uM ml-1. For the same compound, the Ventricular rate is recorded as 168 beats min-1 with Canis familiaris [17]; 147 beats min-1 in the series with Canis familiaris [26]; 132 beats min-1 in the series on Canis familiaris [9]; 141 beats min-1 with Canis familiaris [31]; 162 beats min-1 in the series with Canis familiaris [32]; 153 beats min-1 in the series on Canis familiaris [36]. Moreover, the MABP with Canis familiaris [18] is 95 mmHg; with Canis familiaris [20], 100 mmHg; with Canis familiaris [21], 90 mmHg; with Canis familiaris [27] it was 80 mmHg; in the series with Canis familiaris [28] it was 70 mmHg; with Canis familiaris [34], 90 mmHg. In the series listed under Mus musculus [4], this compound yielded a Convulsion of 0%. The ED50 with Mus musculus [19] was found to be 130 µmol/kg. This compound also showed an Ataxia in the series listed under Mus musculus [6] of 0%. Further, the Cumulative dose is > 0.058 and > 0.126 in the series filed under Canis familiaris [8]; 0.063 in the series listed under Canis familiaris [35]. Besides, the mortality in series [12] stood at 0%.

The ED50 is the dose that gives a 50% effect, or the effect in half of the subjects.
